Results published in ChEMBL document CHEMBL4715860 (J Med Chem, 2020).
The source made the active and inactive calls. The calls are words filed in the database; no cut-off is given here.

Legend:
Mus musculus [1] = assay: In vivo inhibition of mTORC2 in C57BL/6J mouse assessed as reduction in PKB/Akt phosphorylation at Ser473 in brain at 25 mg/kg, po measured after 0.5 to 2 hrs by Western blot analysis; type: functional, organism-based; conditions: time 0.5-2 hrs
Summary of the method: (§1)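 Time course in female C57BL/6J mice after 25 mg/kg p.o.: cortex taken at set time points and western blotted for pS6 and pPKB. Signals quantified against α-tubulin as % of control cortex; n = 3 per time point and n = 9 controls. Brain compound level measured in the same mice.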

[2] = Elimination half life in C57BL/6J mouse plasma at 25 mg/kg, po administered as single dose by mass spectrometry based UHPLC analysis; type: ADME, organism-based; conditions: read-out: beta t1/2 (converted)
Summary of the method: (§2)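 One oral dose of 25 mg/kg to female C57BL/6J mice. Plasma and brain concentrations followed over time, n = 3 per time point (mean).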

[3] = Intrinsic clearance in Sprague-Dawley rat hepatocytes assessed per million cells at 5 uM incubated for 3 hrs by LC-MS analysis; type: ADME, cell-based, Hepatocyte; conditions: read-out: CLH
Summary of the method: (§3)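 Cryopreserved primary hepatocytes in suspension from CD-1 mouse, Sprague-Dawley rat, Beagle dog and human. Compound at 5 μM final (from 10 mM DMSO stock). Samples taken at 0, 15, 60, 90 and 180 min and quenched with ACN plus internal standard. Parent quantified by LC-MS. Hepatocyte-free medium incubations served as negative control; 7-ethoxycoumarin as positive control. Duplicate; CLint per 10^6 cells and t1/2.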

[4] = Intrinsic clearance in CD1 mouse hepatocytes assessed per million cells at 5 uM incubated for 3 hrs by LC-MS analysis; type: ADME, cell-based, Hepatocyte; conditions: read-out: CLH; summary of the method: as §3
[5] = AUC (0 to 8 hrs) in C57BL/6J mouse brain at 10 mg/kg, po administered once a day for 4 consecutive days by mass spectrometry based UHPLC analysis; type: ADME, organism-based; design: route oral, time 4 day, dose 10 mg/kg
Summary of the method: (§4)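 Female C57BL/6J mice given 10 mg/kg p.o. in 20% Captisol once daily for 4 consecutive days. Plasma and brain sampled after the final dose on day 4, n = 3 per time point.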

[6] = Cmax in C57BL/6J mouse brain at 10 mg/kg, po administered as single dose by mass spectrometry based UHPLC analysis; type: ADME, organism-based; design: route oral, dose 10 mg/kg
Summary of the method: (§5)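 Female C57BL/6J mice, one oral dose of 10 mg/kg in 20% Captisol; plasma and brain levels over time, n = 3 per time point (mean).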

[7] = AUC (0 to 8 hrs) in male Sprague-Dawley rat brain at 5 mg/kg, po; type: ADME, organism-based; design: time < 8 hr, route oral, dose 5 mg/kg; conditions: in vivo
Summary of the method: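 Male Sprague Dawley rats, single oral dose of 5 mg/kg. Plasma and brain concentrations measured over 8 h, n = 3, mean ± SEM; AUC0−8 computed from the time course.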

[8] = Tmax in C57BL/6J mouse brain at 25 mg/kg, po administered as single dose by mass spectrometry based UHPLC analysis; type: ADME, organism-based
Summary of the method: (§6)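 Female C57BL/6J mice given a single oral dose of 25 mg/kg. Plasma and brain levels followed over time (n = 3 per time point, mean). Tmax is the time of maximal concentration.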

[9] = Metabolic stability in human hepatocytes assessed as parent compound remaining at 5 uM incubated for 3 hrs by LC-MS analysis; type: ADME, cell-based, Hepatocyte; conditions: read-out: Stabilty
Summary of the method: (§7)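 Cryopreserved primary hepatocytes in suspension (CD-1 mouse, Sprague-Dawley rat, Beagle dog, human). Compound diluted from 10 mM DMSO stock to 5 μM final. Sampled at 0, 15, 60, 90 and 180 min, protein precipitated with ACN plus internal standard, supernatant analysed by LC−MS. Run in duplicate. 7-ethoxycoumarin as positive control. Hepatocyte-free medium incubations as negative control.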

[10] = Tmax in C57BL/6J mouse plasma at 25 mg/kg, po administered as single dose by mass spectrometry based UHPLC analysis; type: ADME, organism-based; summary of the method: as §6
Mus musculus [11] = assay: In vivo inhibition of PI3Kalpha C57BL/6J mouse assessed as increase in plasma insulin concentration at 25 mg/kg, po measured after 8 hrs by ELISA; type: functional, organism-based
Summary of the method: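 Female C57BL/6J mice given one oral dose (25 mg/kg); plasma insulin and glucose monitored over time, mean ± SEM.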

[12] = Metabolic stability in CD1 mouse hepatocytes assessed as half-life at 5 uM incubated for 3 hrs by LC-MS analysis; type: ADME, cell-based, Hepatocyte; summary of the method: as §3
[13] = Elimination half life in C57BL/6J mouse brain at 10 mg/kg, po administered as single dose by mass spectrometry based UHPLC analysis; type: ADME, organism-based; conditions: read-out: beta t1/2 (converted); summary of the method: as §5
[14] = AUC (0 to 8 hrs) in C57BL/6J mouse plasma at 25 mg/kg, po administered as single dose by mass spectrometry based UHPLC analysis; type: ADME, organism-based; design: time < 8 hr, route oral, dose 25 mg/kg; summary of the method: as §2
[15] = Metabolic stability in Sprague-Dawley rat hepatocytes assessed as parent compound remaining at 5 uM incubated for 3 hrs by LC-MS analysis; type: ADME, cell-based, Hepatocyte; conditions: read-out: Stabilty; summary of the method: as §7
Mus musculus [16] = assay: Protection against Tsc1-GFAP knockout induced mortality in Balb/c mouse assessed as increase in survival rate administered orally twice a day measured post last dose; type: functional, organism-based
Summary of the method: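 Tsc1GFAPCKO mice (Tsc1 conditionally inactivated mainly in glia). Oral dosing from P21 at 10, 25, 50 mg/kg qd or 50 mg/kg bid, n = 7–10 per group. Controls were vehicle and a comparator at 10 mg/kg. Body weight tracked. Survival followed from P21 to death or censoring at P90, compared by log-rank test.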

[17] = Elimination half life in C57BL/6J mouse brain at 10 mg/kg, po administered once a day for 4 consecutive days by mass spectrometry based UHPLC analysis; type: ADME, organism-based; conditions: time 4 day, read-out: beta t1/2 (converted); summary of the method: as §4
[18] = AUC (0 to 8 hrs) in C57BL/6J mouse plasma at 10 mg/kg, po administered as single dose by mass spectrometry based UHPLC analysis; type: ADME, organism-based; design: time < 8 hr, route oral, dose 10 mg/kg; summary of the method: as §5
Mus musculus [19] = assay: In vivo inhibition of mTORC2 in C57BL/6J mouse assessed as reduction in PKB/Akt phosphorylation at Ser473 in brain at 25 mg/kg, po measured after 8 hrs by Western blot analysis; type: functional, organism-based; summary of the method: as §1
[20] = Elimination half life in C57BL/6J mouse brain at 25 mg/kg, po administered as single dose by mass spectrometry based UHPLC analysis; type: ADME, organism-based; conditions: read-out: beta t1/2 (converted); summary of the method: as §2
[21] = Toxicity in Balb/c nude mouse assessed as change in body weight at 150 mg/kg, po administered once daily for 14 days measured for 7 days starting from post last dose; type: organism-based; conditions: in vivo, 504 h, time 21 day
Mus musculus [22] = assay: In vivo inhibition of mTORC1 signalling in C57BL/6J mouse assessed as reduction in RPS6 phosphorylation at S235/236 residue in brain at 25 mg/kg, po measured after 8 hrs by Western blot analysis; type: functional, organism-based; summary of the method: as §1
[23] = AUC (0 to 8 hrs) in C57BL/6J mouse brain at 25 mg/kg, po administered as single dose by mass spectrometry based UHPLC analysis; type: ADME, organism-based; design: time < 8 hr, route oral, dose 25 mg/kg; summary of the method: as §2
[24] = Intrinsic clearance in human hepatocytes assessed per million cells at 5 uM incubated for 3 hrs by LC-MS analysis; type: ADME, cell-based, Hepatocyte; conditions: read-out: CLH; summary of the method: as §3
[25] = Tmax in C57BL/6J mouse brain at 10 mg/kg, po administered as single dose by mass spectrometry based UHPLC analysis; type: ADME, organism-based
Summary of the method: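 Female C57BL/6J mice dosed orally at 10 mg/kg in 20% Captisol, either once or once daily for 4 days with sampling after the last dose on day 4. Plasma and brain concentrations followed over time. Tmax taken from at least 3 time points.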

With C[C@@H]1COCCN1c1nc(-c2cnc(N)cc2C(F)F)nc(N2[C@H](C)COC[C@@H]2C)n1 the inhibition (Mus musculus [1]) was “Active”, the half-life [2] was 2.4 h and the hepatocyte CLint at 5 µM [3] was 5.3 µL/min/1e6 cells. For the same compound, the hepatocyte CLint at 5 µM [4] was 4.3 µL/min/1e6 cells, the AUC at 96 h [5] was 3050 ng·h/mL and the Cmax [6] was 1420 ng/mL. For the same compound, the AUC [7] was 3689 ng·h/g, the Tmax [8] was 0.5 h and the remaining at 3 h, 5 µM [9] was 44%. The Tmax [10] was 0.2 h, the inhibition (Mus musculus [11]) was “inactive” and the half-life at 5 µM [12] was 3.35 h. The half-life [13] was 2.9 h, the AUC(0-t) at 8 h [14] was 10300 ng·h/mL and the remaining at 3 h, 5 µM [15] was 42.3%. For the same compound, the Activity (Mus musculus [16]) was “Dose-dependent effect”, the half-life [17] was 2.3 h and the AUC(0-t) at 8 h [18] was 2940 ng·h/mL. For the same compound, the inhibition (Mus musculus [19]) was “inactive”, the half-life [20] was 2.4 h and the Activity [21] was “Non-Toxic”. The inhibition (Mus musculus [22]) was “inactive”, the AUC(0-t) at 8 h [23] was 17100 ng·h/mL and the hepatocyte CLint at 5 µM [24] was 5.3 µL/min/1e6 cells. The Tmax [25] was 0.5 h.
